Reference: ChEMBL document CHEMBL3352189 (J Med Chem, 2014)
Values after ≈ are worked out from the molar mass of the structure shown.

Tests used:
[1] = target: Muscarinic acetylcholine receptor M3 (Homo sapiens) (UniProt P20309); assay: Displacement of [3H]N-Methylscopolamine from human muscarinic M3 receptor at 10 uM
[2] = tested on: Venezuelan equine encephalitis virus; assay: Antiviral activity against Venezuelan equine encephalitis virus TC83 infected in Vero 76 cells assessed as reduction in viral titer by crystal violet staining based microplaque assay relative to untreated control; assay type: functional, organism-based; details: TC83, Vero 76
[3] = target: Neuronal acetylcholine receptor (Rattus norvegicus) (UniProt P04757+P09483+P12389+P12390+P12392+P43144+Q9JLB5+P12391+P43143+P20420+Q05941); assay: Displacement of [125I]epibatidine from human nAchR at 10 uM; assay type: protein-complex assay
[4] = target: Histamine H2 receptor (Homo sapiens) (UniProt P25021); assay: Displacement of [3H]N-alpha-Methylhistamine from human histamine H3 receptor at 10 uM
[5] = target: D(2) dopamine receptor (Homo sapiens) (UniProt P14416); assay: Displacement of [3H]spiperone from human dopamine D2S receptor at 10 uM
[6] = Plasma concentration in C57BL/6 mouse at 1 mg/kg, ip administered as single dose measured after 120 mins by LC/MS analysis based RACE assay; assay type: ADME, organism-based; design: dose 1 mg/kg, route intraperitoneal
Procedure, shortened: (§1)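 Single intraperitoneal dose of 1, 5 or 10 mg/kg given to C57BL/6 mice, 3 mice per dose and time point, with a vehicle-control cohort. Plasma was sampled at 20 and 120 min post-dose and drug level measured by LC/MS. Each time point averaged two injections (<20% difference); values are means ± standard deviation in μM.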

hERG (KCNH2) = hERG (KCNH2) (Homo sapiens, UniProt Q12809); assay: Displacement of [3H]astemizole from human ERG channel at 10 uM; details: probe [3H]astemizole
[7] = target: Cannabinoid receptor 1 (Homo sapiens) (UniProt P21554); assay: Displacement of [3H]SR141716A from human CB1 receptor at 10 uM
[8] = target: B1 bradykinin receptor (Homo sapiens) (UniProt P46663); assay: Displacement of [3H](Des-Arg10)-Kallidin from human bradykinin B1 receptor at 10 uM
[9] = target: Alpha-1B adrenergic receptor (Rattus norvegicus) (UniProt P15823); assay: Displacement of [3H]prazosin from rat adrenergic alpha1B receptor at 10 uM
[10] = target: Delta-type opioid receptor (Homo sapiens) (UniProt P41143); assay: Displacement of [3H]naltrindole from human delta1 opiate receptor at 10 uM
[11] = Stability in pH 7.4 PBS buffer assessed as parent compound remaining; assay type: physicochemical
Procedure, shortened: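 Aqueous stability measured after 48 h incubation, in PBS pH 7.4 or in 1:1 PBS/acetonitrile; reported as % parent remaining.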

[12] = target: Sodium-dependent dopamine transporter (Homo sapiens) (UniProt Q01959); assay: Displacement of [125I]RTI-55 from human DAT at 10 uM
Mus musculus [13] = assay: Toxicity in Venezuelan equine encephalitis virus TC83 infected C3H/HeN mouse assessed as induction of ruffled fur at 5 mg/kg/day, ip BID for 4 days; assay type: organism-based; design: route intraperitoneal; details: in vivo, 96 h
Mus musculus [14] = assay: Toxicity in Venezuelan equine encephalitis virus TC83 infected C3H/HeN mouse assessed as induction of lethargy at 5 mg/kg/day, ip BID for 4 days; assay type: organism-based; design: route intraperitoneal; details: in vivo, 96 h
[15] = target: D(1A) dopamine receptor (Homo sapiens) (UniProt P21728); assay: Displacement of [3H]SCH-23390 from human dopamine D1 receptor at 10 uM
[16] = target: Alpha-2A adrenergic receptor (Homo sapiens) (UniProt P08913); assay: Displacement of [3H]MK-912 from human adrenergic alpha2A receptor at 10 uM
[17] = target: D(3) dopamine receptor (Homo sapiens) (UniProt P35462); assay: Displacement of [3H]spiperone from human dopamine D3 receptor at 10 uM
[18] = Plasma concentration in C57BL/6 mouse at 10 mg/kg, ip administered as single dose measured after 20 mins by LC/MS analysis based RACE assay; assay type: ADME, organism-based; design: dose 10 mg/kg, route intraperitoneal; procedure, shortened: as §1
Rattus norvegicus = species on record: Rattus norvegicus; assay: Displacement of [3H]rolipram from rat Rolipram binding site at 10 uM
Liver = assay: Stability in mouse liver microsomes as parent compound remaining; assay type: ADME
Procedure, shortened: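 Mouse hepatic microsomes incubated for 1 h; reported as % parent remaining.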

[19] = target: Adenosine receptor A2a (Homo sapiens) (UniProt P29274); assay: Displacement of [3H]CGS-21680 from human adenosine A2A receptor at 10 uM
[20] = target: L-type calcium channel, dihydropyridine site (Rattus norvegicus, UniProt P22002+P27732+Q02485); assay: Displacement of [3H]nitrendipine from rat calcium channel L-Type dihydropyridine site at 10 uM; assay type: protein assay; details: probe [3H]nitrendipine
Mus musculus [21] = species on record: Mus musculus; assay: Displacement of [3H]PDBu from mouse phorbol ester receptor at 10 uM
[22] = Plasma concentration in C57BL/6 mouse at 10 mg/kg, ip administered as single dose measured after 120 mins by LC/MS analysis based RACE assay; assay type: ADME, organism-based; design: dose 10 mg/kg, route intraperitoneal; procedure, shortened: as §1
[23] = target: Glucocorticoid receptor (Homo sapiens) (UniProt P04150); assay: Displacement of [3H]dexamethasone from human glucocorticoid receptor at 10 uM
[24] = target: Beta-1 adrenergic receptor (Homo sapiens) (UniProt P08588); assay: Displacement of [125I]cyanopindolol from human adrenergic beta1 receptor at 10 uM
[25] = tested on: Venezuelan equine encephalitis virus; assay: Antiviral activity against Venezuelan equine encephalitis virus V3526 infected in Vero 76 cells assessed as reduction in virus-induced cytopathic effect after 2 days by Celltiter-Glo reagent based assay; assay type: functional, organism-based; details: V3526, Vero 76, 48 h
[26] = target: 5-hydroxytryptamine receptor 3A (Homo sapiens) (UniProt P46098); assay: Displacement of [3H]GR-65630 from human 5HT3 receptor at 10 uM
[27] = target: Prostaglandin E2 receptor EP4 subtype (Homo sapiens) (UniProt P35408); assay: Displacement of [3H]prostaglandin E2 from human EP4 […] at 10 uM
Mus musculus [28] = assay: Toxicity in Venezuelan equine encephalitis virus TC83 infected C3H/HeN mouse assessed as induction of lethargy at 40 mg/kg/day, ip BID for 4 days; assay type: organism-based; design: route intraperitoneal; details: in vivo, 96 h
[29] = Plasma concentration in C57BL/6 mouse at 1 mg/kg, ip administered as single dose measured after 20 mins by LC/MS analysis based RACE assay; assay type: ADME, organism-based; design: dose 1 mg/kg, route intraperitoneal; procedure, shortened: as §1
[30] = Hepatotoxicity in human Fa2N-4 cells; assay type: toxicity, cell-based; details: read-out: LD50 (the source's name)
[31] = target: B2 bradykinin receptor (Homo sapiens) (UniProt P30411); assay: Displacement of [3H]bradykinin from human bradykinin B2 receptor at 10 uM
[32] = Aqueous solubility in PBS buffer; assay type: physicochemical
Procedure, shortened: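 Solubility measured in 1× PBS at pH 7.4.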

Mus musculus [33] = assay: Toxicity in Venezuelan equine encephalitis virus TC83 infected C3H/HeN mouse assessed as induction of ruffled fur at 40 mg/kg/day, ip BID for 4 days; assay type: organism-based; design: route intraperitoneal; details: in vivo, 96 h
[34] = target: D(4) dopamine receptor (Homo sapiens) (UniProt P21917); assay: Displacement of [3H]spiperone from human dopamine D4.2 receptor at 10 uM
Mus musculus [35] = assay: Toxicity in Venezuelan equine encephalitis virus TC83 infected C3H/HeN mouse assessed as body weight loss at 40 mg/kg/day, ip BID for 4 days; assay type: organism-based; design: route intraperitoneal; details: in vivo, 96 h

Sequence of Alpha-1B adrenergic receptor (Rattus norvegicus) (P15823 whole entry): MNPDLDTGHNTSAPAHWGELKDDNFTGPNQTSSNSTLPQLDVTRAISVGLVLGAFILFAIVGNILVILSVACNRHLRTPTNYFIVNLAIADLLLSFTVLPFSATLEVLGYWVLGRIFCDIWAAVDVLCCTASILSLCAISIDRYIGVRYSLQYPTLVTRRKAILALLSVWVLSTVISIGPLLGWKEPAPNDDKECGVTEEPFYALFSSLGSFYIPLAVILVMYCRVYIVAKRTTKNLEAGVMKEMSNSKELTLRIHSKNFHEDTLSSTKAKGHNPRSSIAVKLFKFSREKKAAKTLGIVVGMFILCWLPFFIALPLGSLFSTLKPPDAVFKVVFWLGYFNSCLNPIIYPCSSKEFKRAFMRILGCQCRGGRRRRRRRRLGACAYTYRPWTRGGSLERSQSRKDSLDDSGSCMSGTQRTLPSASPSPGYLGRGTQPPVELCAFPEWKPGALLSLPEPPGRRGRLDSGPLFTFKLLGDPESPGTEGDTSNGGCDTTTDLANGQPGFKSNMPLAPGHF
Sequence of Muscarinic acetylcholine receptor M3 (Homo sapiens) (P20309 whole entry, looked up): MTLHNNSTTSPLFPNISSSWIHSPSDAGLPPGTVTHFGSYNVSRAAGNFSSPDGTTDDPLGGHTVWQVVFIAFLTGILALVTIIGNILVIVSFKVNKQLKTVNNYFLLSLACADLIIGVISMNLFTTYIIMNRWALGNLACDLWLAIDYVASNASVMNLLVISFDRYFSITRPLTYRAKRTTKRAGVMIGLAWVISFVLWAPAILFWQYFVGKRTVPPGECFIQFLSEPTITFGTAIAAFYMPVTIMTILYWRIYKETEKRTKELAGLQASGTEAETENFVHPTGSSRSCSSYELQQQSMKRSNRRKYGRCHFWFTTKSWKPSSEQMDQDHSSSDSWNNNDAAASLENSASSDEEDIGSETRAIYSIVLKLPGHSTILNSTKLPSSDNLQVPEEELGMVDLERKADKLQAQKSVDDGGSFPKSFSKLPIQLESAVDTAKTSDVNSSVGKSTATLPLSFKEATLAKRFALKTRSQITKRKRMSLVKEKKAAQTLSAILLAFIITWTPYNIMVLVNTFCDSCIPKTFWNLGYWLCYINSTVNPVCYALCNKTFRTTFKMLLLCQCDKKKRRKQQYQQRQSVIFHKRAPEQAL
Sequence of Histamine H2 receptor (Homo sapiens) (P25021 whole entry): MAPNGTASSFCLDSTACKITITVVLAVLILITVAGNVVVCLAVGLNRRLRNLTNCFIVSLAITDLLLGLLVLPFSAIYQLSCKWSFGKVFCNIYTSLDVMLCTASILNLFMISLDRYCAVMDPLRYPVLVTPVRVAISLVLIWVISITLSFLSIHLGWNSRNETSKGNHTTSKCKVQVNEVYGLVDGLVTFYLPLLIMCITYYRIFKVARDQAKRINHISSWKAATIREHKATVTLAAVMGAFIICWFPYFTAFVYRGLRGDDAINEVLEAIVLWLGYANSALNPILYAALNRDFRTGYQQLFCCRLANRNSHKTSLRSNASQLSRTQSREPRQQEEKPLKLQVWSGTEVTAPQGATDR
Sequence of Delta-type opioid receptor (Homo sapiens) (P41143 whole entry): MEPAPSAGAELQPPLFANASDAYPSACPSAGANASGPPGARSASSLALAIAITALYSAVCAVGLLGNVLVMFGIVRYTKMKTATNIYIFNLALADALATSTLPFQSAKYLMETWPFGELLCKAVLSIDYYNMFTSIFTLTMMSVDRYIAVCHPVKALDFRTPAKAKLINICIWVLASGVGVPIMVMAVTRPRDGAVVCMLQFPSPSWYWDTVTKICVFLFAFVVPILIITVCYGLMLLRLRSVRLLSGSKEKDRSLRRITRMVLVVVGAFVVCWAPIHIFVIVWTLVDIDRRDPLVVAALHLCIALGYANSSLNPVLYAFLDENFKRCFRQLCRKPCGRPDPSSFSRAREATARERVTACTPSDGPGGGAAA
Sequence of 5-hydroxytryptamine receptor 3A (Homo sapiens) (P46098 whole entry): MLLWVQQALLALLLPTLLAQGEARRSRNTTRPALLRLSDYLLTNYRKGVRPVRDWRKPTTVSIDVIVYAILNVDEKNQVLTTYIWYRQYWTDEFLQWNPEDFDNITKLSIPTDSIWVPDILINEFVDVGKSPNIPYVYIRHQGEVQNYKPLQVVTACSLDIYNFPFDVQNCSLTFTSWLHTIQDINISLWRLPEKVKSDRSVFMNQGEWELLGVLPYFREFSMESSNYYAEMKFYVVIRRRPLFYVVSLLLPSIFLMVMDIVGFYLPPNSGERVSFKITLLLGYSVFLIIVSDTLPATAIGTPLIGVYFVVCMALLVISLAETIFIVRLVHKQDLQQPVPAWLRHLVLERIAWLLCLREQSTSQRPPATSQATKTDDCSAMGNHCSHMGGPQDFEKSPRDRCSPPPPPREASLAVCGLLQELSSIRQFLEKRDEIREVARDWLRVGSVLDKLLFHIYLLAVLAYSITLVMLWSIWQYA
Sequence of Cannabinoid receptor 1 (Homo sapiens) (P21554 whole entry): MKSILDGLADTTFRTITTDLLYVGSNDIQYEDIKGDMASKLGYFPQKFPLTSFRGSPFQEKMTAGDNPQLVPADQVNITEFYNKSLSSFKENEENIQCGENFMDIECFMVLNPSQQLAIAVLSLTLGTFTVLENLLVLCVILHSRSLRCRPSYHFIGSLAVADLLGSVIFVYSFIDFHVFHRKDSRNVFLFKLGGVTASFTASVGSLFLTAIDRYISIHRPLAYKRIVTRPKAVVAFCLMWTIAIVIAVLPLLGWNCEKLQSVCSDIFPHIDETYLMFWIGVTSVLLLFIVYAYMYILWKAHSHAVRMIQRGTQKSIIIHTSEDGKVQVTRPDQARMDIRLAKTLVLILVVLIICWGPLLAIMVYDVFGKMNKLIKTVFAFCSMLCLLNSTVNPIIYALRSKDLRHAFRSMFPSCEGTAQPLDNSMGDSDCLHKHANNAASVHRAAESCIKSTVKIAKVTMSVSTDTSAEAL
Sequence of D(3) dopamine receptor (Homo sapiens) (P35462 whole entry): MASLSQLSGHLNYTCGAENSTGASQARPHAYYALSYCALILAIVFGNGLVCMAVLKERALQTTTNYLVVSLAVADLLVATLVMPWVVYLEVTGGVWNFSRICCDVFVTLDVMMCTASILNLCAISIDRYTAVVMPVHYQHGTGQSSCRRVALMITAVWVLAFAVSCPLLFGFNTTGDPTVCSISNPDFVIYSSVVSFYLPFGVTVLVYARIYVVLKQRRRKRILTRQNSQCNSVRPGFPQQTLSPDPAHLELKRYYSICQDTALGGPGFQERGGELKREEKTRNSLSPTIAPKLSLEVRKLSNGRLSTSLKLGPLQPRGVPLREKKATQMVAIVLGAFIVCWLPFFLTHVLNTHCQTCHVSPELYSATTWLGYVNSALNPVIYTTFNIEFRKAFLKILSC
Sequence of Glucocorticoid receptor (Homo sapiens) (P04150 whole entry): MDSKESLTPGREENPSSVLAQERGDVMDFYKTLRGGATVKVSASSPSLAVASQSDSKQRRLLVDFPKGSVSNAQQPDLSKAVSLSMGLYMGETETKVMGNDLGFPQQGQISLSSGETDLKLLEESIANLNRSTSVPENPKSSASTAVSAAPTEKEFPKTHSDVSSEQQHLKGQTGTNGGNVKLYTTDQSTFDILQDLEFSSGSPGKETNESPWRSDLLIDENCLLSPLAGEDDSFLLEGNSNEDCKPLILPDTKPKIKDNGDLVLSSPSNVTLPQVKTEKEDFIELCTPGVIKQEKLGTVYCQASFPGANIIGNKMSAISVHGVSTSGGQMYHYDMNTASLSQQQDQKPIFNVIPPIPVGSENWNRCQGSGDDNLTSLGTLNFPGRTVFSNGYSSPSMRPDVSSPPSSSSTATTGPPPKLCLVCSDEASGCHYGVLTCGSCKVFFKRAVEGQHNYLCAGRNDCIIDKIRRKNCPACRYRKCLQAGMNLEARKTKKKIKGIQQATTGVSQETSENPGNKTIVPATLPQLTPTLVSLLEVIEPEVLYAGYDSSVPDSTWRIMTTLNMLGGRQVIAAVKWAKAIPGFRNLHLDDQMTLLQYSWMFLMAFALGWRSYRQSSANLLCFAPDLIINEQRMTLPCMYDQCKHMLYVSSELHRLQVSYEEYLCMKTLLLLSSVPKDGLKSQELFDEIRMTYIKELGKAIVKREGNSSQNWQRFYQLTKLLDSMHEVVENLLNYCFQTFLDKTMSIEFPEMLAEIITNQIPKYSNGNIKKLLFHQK
Sequence of Sodium-dependent dopamine transporter (Homo sapiens) (Q01959 whole entry): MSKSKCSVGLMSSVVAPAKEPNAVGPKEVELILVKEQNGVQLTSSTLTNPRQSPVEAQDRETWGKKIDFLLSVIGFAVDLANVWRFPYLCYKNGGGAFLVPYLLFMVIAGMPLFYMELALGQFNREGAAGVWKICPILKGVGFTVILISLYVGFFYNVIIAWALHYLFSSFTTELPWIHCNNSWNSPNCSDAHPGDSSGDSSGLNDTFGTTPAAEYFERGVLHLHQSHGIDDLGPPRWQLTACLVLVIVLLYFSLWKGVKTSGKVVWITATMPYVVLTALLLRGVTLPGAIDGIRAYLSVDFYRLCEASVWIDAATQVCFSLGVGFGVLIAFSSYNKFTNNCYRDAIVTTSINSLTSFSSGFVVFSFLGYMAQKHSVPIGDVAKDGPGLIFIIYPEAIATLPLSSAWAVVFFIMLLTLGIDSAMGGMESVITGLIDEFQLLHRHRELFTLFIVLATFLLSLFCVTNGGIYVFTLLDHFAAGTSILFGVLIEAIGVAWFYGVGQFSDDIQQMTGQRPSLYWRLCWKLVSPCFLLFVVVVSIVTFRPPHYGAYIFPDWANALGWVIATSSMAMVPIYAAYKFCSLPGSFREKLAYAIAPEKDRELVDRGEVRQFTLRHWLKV
Sequence of B2 bradykinin receptor (Homo sapiens) (P30411 whole entry): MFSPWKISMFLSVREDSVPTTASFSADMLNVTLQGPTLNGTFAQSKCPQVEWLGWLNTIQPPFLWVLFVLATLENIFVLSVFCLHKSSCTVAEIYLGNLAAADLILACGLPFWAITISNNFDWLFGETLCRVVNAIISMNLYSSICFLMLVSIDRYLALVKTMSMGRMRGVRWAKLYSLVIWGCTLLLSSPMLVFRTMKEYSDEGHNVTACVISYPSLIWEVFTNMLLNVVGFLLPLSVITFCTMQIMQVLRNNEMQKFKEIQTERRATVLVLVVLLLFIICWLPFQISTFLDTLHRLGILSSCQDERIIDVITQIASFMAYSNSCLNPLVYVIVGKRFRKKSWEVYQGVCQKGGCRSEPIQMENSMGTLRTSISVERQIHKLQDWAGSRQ

CN1CCN(C)/C(=N/c2ccc([N+](=O)[O-])cc2C(=O)Nc2ccccc2)C1
inhibition [1]: 3% | EC50 [2]: 170 nM | inhibition [3]: 10.8% | inhibition [4]: 15.8% | inhibition [5]: 9.08% | concentration at 2 h [6]: 23 nM | inhibition at 10 µM (hERG (KCNH2)): 30% | inhibition [7]: -2.06% | inhibition [8]: 9.23% | inhibition [9]: -1.17% | inhibition [10]: -2.18% | Stability [11]: 82.9% | inhibition [12]: 10.8% | Activity (Mus musculus [13]): Non-toxic | Activity (Mus musculus [14]): Non-toxic | inhibition [15]: 2.65% | inhibition [16]: -0.5% | inhibition [17]: -1.53% | concentration at 20 min [18]: 2680 nM | inhibition (Rattus norvegicus): 34.9% | Stability (Liver): 42.9% | inhibition [19]: 17% | inhibition at 10 µM [20]: 4.51% | inhibition (Mus musculus [21]): 0% | concentration at 2 h [22]: 490 nM | inhibition [23]: 10.2% | inhibition [24]: 3.56% | EC50 [25]: 20 nM | inhibition [26]: 1.64% | inhibition [27]: 4.82% | Activity (Mus musculus [28]): Non-toxic | concentration at 20 min [29]: 200 nM | CC50 [30]: > 250000 nM | inhibition [31]: 3.4% | solubility [32]: 40.4 µg/mL (≈ 110 µM) | Activity (Mus musculus [33]): Non-toxic | inhibition [34]: 11.2% | Activity (Mus musculus [35]): Non-toxic
